# Measured values as given in ChEMBL document CHEMBL2040760, “Synthesis and biological evaluation of novel (-)-Cercosporamide derivatives as potent selective PPARγ modulators” (Eur J Med Chem, 2012).
# The source made the active and inactive calls. The rule behind the calls is not given here.
# Legend:
# [1] = biological target: T1, Peroxisome proliferator-activated receptor gamma (Homo sapiens) (UniProt P37231); experiment: Modulation of full-length human pSG5-fused PPARgamma expressed in MG-63 cells co-expressing pGV-P2-PPRE after 24 hrs by luciferase reporter gene based transactivation assay relative to 5-(4-{[6-(4-hydroxy-3,5-dimethylphenoxy)-1-methyl-1H-benzimidazol- 2-yl]methoxy}benzyl)-1,3-thiazolidine-2,4-dione; type: cell-based
# T1 sequence (whole entry): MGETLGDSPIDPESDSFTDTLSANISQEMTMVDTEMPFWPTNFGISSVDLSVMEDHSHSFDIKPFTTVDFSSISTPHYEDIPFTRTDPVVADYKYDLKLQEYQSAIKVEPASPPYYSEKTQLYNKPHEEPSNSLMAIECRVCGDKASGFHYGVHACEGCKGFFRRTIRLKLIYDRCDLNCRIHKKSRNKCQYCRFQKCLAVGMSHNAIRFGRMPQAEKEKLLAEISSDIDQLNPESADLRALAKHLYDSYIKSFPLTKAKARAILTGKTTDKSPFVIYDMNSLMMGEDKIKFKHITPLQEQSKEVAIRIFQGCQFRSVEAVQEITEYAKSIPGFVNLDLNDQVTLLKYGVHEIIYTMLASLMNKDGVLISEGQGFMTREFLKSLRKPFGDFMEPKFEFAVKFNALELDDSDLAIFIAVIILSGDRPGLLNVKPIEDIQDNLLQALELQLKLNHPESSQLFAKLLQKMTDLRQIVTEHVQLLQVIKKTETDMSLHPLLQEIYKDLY
# In short: (§1)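 MG-63 cells transiently co-transfected (Lipofectamine, 4 h, serum- and antibiotic-free) with pSG5-hPPARγ and pGV-P2-PPRE luciferase reporter, replated at 40,000 cells/well. After 24 h and medium change, exposed to graded compound concentrations for 20 h. Luciferase luminescence read as the output.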
# [2] = biological target: T2, Peroxisome proliferator-activated receptor gamma (Homo sapiens, UniProt P37231); experiment: Modulation of full-length human pSG5-fused PPARgamma expressed in MG-63 cells co-expressing pGV-P2-PPRE after 24 hrs by luciferase reporter gene based transactivation assay; type: cell-based; in short: as §1
# T2 sequence (P37231 whole entry): T1 sequence (whole entry)
# [3] = biological target: T2, Peroxisome proliferator-activated receptor gamma; experiment: Modulation of human GAL4-fused PPARgamma LBD expressed in COS7 cells co-expressing pG5luc by luciferase reporter gene based transactivation assay; type: cell-based, COS-7
# In short: (§2)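 COS7 cells in DMEM with 10% FBS were transfected with pM-hPPARγ, pM-PPARα or pM-PPARδ (GAL4-LBD) plus pG5luc using Lipofectamine 2000, then reseeded and held about 24 h. Serial dilutions were added, with 0.1% DMSO as control, for about 24 h more. Read-out was luciferase luminescence. Mean ± S.E.M., n = 3.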
# [4] = Solubility of the compound in JP2 at pH 6.8; type: physicochemical; settings: JP2, pH 6.8
# In short: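 Solubility was measured in JP2 medium at pH 6.8.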
# Rattus norvegicus [5] = experiment: Toxicity in Wistar-Imamichi rat assessed as increase in body weight at 300 mg/kg, po qd for 14 days; type: organism-based; set-up: dose 300 mg/kg, route oral; settings: in vivo, 336 h
# In short: (§3)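 Female Wistar–Imamichi rats (7 weeks old, acclimatized >1 week on FR2 chow), randomized by BW; n = 5/group. Oral gavage once daily in 0.5% methylcellulose, 100 mg/kg or 30–300 mg/kg, Days 0–13. BW recorded daily. On Day 14, heart weighed after Evans blue dosing and aortic blood draw under ether. Dunnett's or unpaired two-tailed t-test vs vehicle.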
# Rattus norvegicus [6] = experiment: Antidiabetic activity in Zucker diabetic fatty rat assessed as reduction of non-fasting plasma glucose level at >1 mg/kg, po qd for 12 days; type: functional
# In short: (§4)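 Female ZDF rats, 5 weeks old on arrival, acclimatised over 1 week on MR-DBT chow with 10% lard. Randomised on Day -1 by BW, PG, insulin and blood indices. Once-daily oral gavage in 0.5% methylcellulose at 0.01–100 mg/kg for 12 days, n = 5. BW recorded daily. Tail-vein plasma taken Day 12 for glucose, TG, FFA and insulin kits. Dunnett vs vehicle.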
# Rattus norvegicus [7] = experiment: Antidiabetic activity in po dosed Zucker diabetic fatty rat assessed as improvement in plasma lipids profiles administered qd for 12 days; type: functional, organism-based; in short: as §4
# Rattus norvegicus [8] = experiment: Antidiabetic activity in Zucker diabetic fatty rat assessed as reduction of triglyceride level at 1 to 100 mg/kg, po qd for 12 days; type: functional, organism-based
# In short: (§5)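 Female ZDF rats (5 weeks old on arrival, acclimatized >1 week on MR-DBT diet with 10% lard) randomized on Day -1 by BW, plasma glucose, insulin, Hct, Hb, RBC, MCV; n = 5/group. Oral gavage once daily in 0.5% methylcellulose, 0.01–100 mg/kg, Days 0–11. BW recorded daily; tail-vein plasma on Day 12 for glucose, TG, insulin, FFA; Dunnett's test vs vehicle.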
# Rattus norvegicus [9] = experiment: Antidiabetic activity in Zucker diabetic fatty rat assessed as reduction of free fatty acids level at >1 mg/kg, po qd for 12 days; type: functional, organism-based; in short: as §4
# Rattus norvegicus [10] = experiment: Toxicity in Zucker diabetic fatty rat assessed as increase in body weight at 0.1 mg/kg, po qd for 12 days; type: organism-based; set-up: dose 0.1 mg/kg, route oral; settings: in vivo, 288 h; in short: as §5
# Rattus norvegicus [11] = experiment: Toxicity in po dosed Wistar-Imamichi rat assessed as increase heart weight administered qd for 14 days; type: organism-based; settings: in vivo, 336 h; in short: as §3
# Rattus norvegicus [12] = experiment: Toxicity in Wistar-Imamichi rat assessed as increase heart weight at 100 mg/kg, po qd for 14 days; type: organism-based; set-up: dose 100 mg/kg, route oral; settings: in vivo, 336 h
# In short: (§6)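 Female Wistar–Imamichi rats, 7 weeks old on arrival, randomised by BW. Once-daily oral gavage in 0.5% methylcellulose for 14 days, n = 5, BW recorded daily. On Day 14, 0.05% Evans blue was given i.v. (0.1 mL/100 g) and aortic blood drawn at 10 min. Heart weighed. Plasma TCA-deproteinised, sonicated, A620 read, and plasma volume computed from an EB calibration curve.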
# [13] = Terminal half life in Fischer rat at 10 mg/kg, iv; type: ADME, organism-based; set-up: dose 10 mg/kg, route intravenous; settings: in vivo, read-out: beta t1/2 (converted)
# In short: (§7)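 Male Fischer rats, fasted overnight, received the potassium salt at 10 mg/kg (5 mg/mL, 2 mL/kg). Vehicle was 20% HCO-60 in saline orally or 5% HCO-60 intravenously. Jugular-vein blood was taken and plasma drug measured by LC-MS/MS. Non-compartmental PK analysis; oral n = 4.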
# Rattus norvegicus [14] = experiment: Toxicity in Zucker diabetic fatty rat assessed as increase in body weight at >1 mg/kg, po qd for 12 days; type: organism-based; settings: in vivo, 288 h; in short: as §4
# Rattus norvegicus [15] = experiment: Toxicity in Wistar-Imamichi rat assessed as increase plasma volume at 100 mg/kg, po qd for 14 days; type: organism-based; set-up: dose 100 mg/kg, route oral; settings: in vivo, 336 h; in short: as §6
# [16] = Oral bioavailability in Fischer rat at 10 mg/kg; type: ADME, organism-based; settings: in vivo; in short: as §7
# Rattus norvegicus [17] = experiment: Toxicity in Wistar-Imamichi rat assessed as increase in body weight at 30 to 100 mg/kg, po qd for 14 days; type: organism-based; set-up: dose 30-100 mg/kg, route oral; settings: in vivo, 336 h; in short: as §6
# [18] = Total clearance in Fischer rat at 10 mg/kg, iv; type: ADME, organism-based; set-up: dose 10 mg/kg, route intravenous; settings: in vivo; in short: as §7
# [19] = biological target: T3, Peroxisome proliferator-activated receptor delta (Homo sapiens) (UniProt Q03181); experiment: Modulation of human GAL4-fused PPARdelta LBD expressed in COS7 cells co-expressing pG5luc at 10 uM by luciferase reporter gene based transactivation assay; type: cell-based; settings: COS-7; in short: as §2
# T3 sequence (whole entry): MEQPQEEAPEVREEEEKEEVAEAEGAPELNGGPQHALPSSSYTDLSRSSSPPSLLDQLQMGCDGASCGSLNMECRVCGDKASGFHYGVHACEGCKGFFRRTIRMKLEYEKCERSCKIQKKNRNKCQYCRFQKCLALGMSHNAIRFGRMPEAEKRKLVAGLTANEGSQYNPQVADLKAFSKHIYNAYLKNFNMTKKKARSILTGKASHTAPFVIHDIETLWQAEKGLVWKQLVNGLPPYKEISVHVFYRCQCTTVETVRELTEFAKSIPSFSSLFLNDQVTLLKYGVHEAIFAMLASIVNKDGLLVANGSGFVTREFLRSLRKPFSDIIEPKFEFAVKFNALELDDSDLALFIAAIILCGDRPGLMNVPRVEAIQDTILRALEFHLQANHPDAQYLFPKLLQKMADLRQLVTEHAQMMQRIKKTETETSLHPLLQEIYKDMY
# [20] = biological target: T1, Peroxisome proliferator-activated receptor gamma (Homo sapiens); experiment: Modulation of human GAL4-fused PPARgamma LBD expressed in COS7 cells co-expressing pG5luc by luciferase reporter gene based transactivation assay relative to control; type: cell-based; settings: COS-7; in short: as §2
# [21] = biological target: T4, Peroxisome proliferator-activated receptor alpha (Homo sapiens) (UniProt Q07869); experiment: Modulation of human GAL4-fused PPARalpha LBD expressed in COS7 cells co-expressing pG5luc at 10 uM by luciferase reporter gene based transactivation assay; type: cell-based; settings: COS-7; in short: as §2
# T4 sequence (whole entry): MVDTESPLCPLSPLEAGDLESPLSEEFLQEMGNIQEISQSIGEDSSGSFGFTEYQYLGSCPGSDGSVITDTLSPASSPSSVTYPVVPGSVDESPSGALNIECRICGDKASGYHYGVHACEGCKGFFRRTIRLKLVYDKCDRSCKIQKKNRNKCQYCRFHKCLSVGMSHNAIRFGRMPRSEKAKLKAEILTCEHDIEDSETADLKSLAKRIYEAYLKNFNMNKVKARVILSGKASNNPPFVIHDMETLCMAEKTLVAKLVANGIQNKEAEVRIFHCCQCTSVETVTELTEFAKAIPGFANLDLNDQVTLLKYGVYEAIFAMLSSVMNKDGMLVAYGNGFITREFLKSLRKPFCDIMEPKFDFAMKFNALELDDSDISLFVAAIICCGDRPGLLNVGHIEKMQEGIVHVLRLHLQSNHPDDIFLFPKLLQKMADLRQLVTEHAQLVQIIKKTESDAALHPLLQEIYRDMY
# Rattus norvegicus [22] = experiment: Antidiabetic activity in Zucker diabetic fatty rat assessed as reduction of triglyceride level at 100 mg/kg, po qd for 12 days; type: functional, organism-based; set-up: dose 100 mg/kg; in short: as §4
structure (smiles),measurement,setting,value
COc1cc(O)c2c(c1C(=O)NCc1c(C)ccc3ccc(Cl)cc13)OC1=CC(O)=C(C(C)=O)C(=O)[C@]12C,Emax,[1],44%
same,EC50,[2],4.9 nM
COc1cc(O)c2c(c1C(=O)NCc1c(C)ccc3c(Cl)cccc13)OC1=CC(O)=C(C(C)=O)C(=O)[C@]12C,Emax,[1],59%
same,EC50,[2],170 nM
COc1cc(O)c2c(c1C(=O)NCc1c(C)ccc3ccccc13)OC1=CC(O)=C(C(C)=O)C(=O)[C@]12C,Emax,[1],47%
same,EC50,[2],28 nM
CCc1cc(F)c2ccccc2c1CNC(=O)c1c(OC)cc(O)c2c1OC1=CC(O)=C(C(C)=O)C(=O)[C@]12C [listing 1 of 2 here],EC50,[3],12 nM
same,solubility,[4],23 µg/mL
same,EC50,[2],0.94 nM
CN(CCOc1ccc(CC2SC(=O)NC2=O)cc1)c1ccccn1 (stereo unspecified) [ROSIGLITAZONE],Activity,Rattus norvegicus [5],Non-toxic
same,Activity,Rattus norvegicus [6],<200 mg/dL
same,Activity,Rattus norvegicus [7],Dose-dependent effect
same,Activity,Rattus norvegicus [8],Active
same,Activity,Rattus norvegicus [9],Active
same,Activity,Rattus norvegicus [10],Toxic
same,Activity,Rattus norvegicus [11],Dose-dependent effect
CCc1ccc2ccccc2c1CNC(=O)c1c(OC)cc(O)c2c1OC1=CC(O)=C(C(C)=O)C(=O)[C@]12C,Emax,[1],39%
same,EC50,[2],3.7 nM
COc1cc(O)c2c(c1C(=O)NCc1c(C)ccc3ccc(F)cc13)OC1=CC(O)=C(C(C)=O)C(=O)[C@]12C,Emax,[1],40%
same,EC50,[2],65 nM
CCc1cc(F)c2ccccc2c1CNC(=O)c1c(OC)cc(O)c2c1OC1=CC([O-])=C(C(C)=O)C(=O)[C@]12C.[K+],solubility,[4],910 µg/mL
same,Activity,Rattus norvegicus [6],<200 mg/dL
same,Activity,Rattus norvegicus [12],Non-toxic
same,half-life,[13],4 h
same,Activity,Rattus norvegicus [14],Toxic
same,Activity,Rattus norvegicus [15],Non-toxic
same,bioavailability,[16],58%
same,Activity,Rattus norvegicus [17],Toxic
same,clearance,[18],6.98 mL/min/kg
CCc1cc(F)c2ccccc2c1CNC(=O)c1c(OC)cc(O)c2c1OC1=CC(O)=C(C(C)=O)C(=O)[C@]12C [listing 2 of 2 here],Activity,[19],inactive
same,Activity,Rattus norvegicus [7],Dose-dependent effect
same,Emax,[20],64%
same,Activity,Rattus norvegicus [9],Active
same,Activity,[21],inactive
same,Activity,Rattus norvegicus [22],Active
same,Emax,[1],38%
